In brackets after ≈: the same amount, converted by molar mass.
system: Candida albicans; experiment: Antifungal activity against Candida albicans ATCC 64124 incubated for 48 hrs by modified CLSI M27-A3 protocol based method; assay type: functional; conditions: ATCC 64124, 48 h

SMILES | MIC50 [µM]
CCCCCCC(O)(Cn1cncn1)c1ccc(F)cc1F (configuration not stated) | 25.2 (≈ 7.8 µg/mL)

system: Candida albicans; experiment: Antifungal activity against ITC and FLC-susceptible Candida albicans ATCC MYA-2876 incubated for 48 hrs by modified CLSI M27-A3 protocol based method; assay type: functional; conditions: ATCC MYA-2876, 48 h
How it was run: (§1)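 Because these Candida strains show trailing growth, MIC-2 was read, meaning 50% growth inhibition. Caspofungin and voriconazole were tested here; other controls came from earlier work.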

SMILES | MIC50 [µM]
CCCCCCC(O)(Cn1cncn1)c1ccc(F)cc1F (configuration not stated) | 6.3 (≈ 1.95 µg/mL)

system: Candida albicans; experiment: Antifungal activity against ITC and FLC-susceptible Candida albicans ATCC MYA-2310 incubated for 48 hrs by modified CLSI M27-A3 protocol based method; assay type: functional; conditions: ATCC MYA-2310, 48 h

SMILES | MIC50 [µM]
CCCCCCC(O)(Cn1cncn1)c1ccc(F)cc1F (configuration not stated) | 12.6 (≈ 3.9 µg/mL)

system: Candida albicans; experiment: Antifungal activity against ITC and FLC-resistant Candida albicans ATCC MYA-1003 incubated for 48 hrs by modified CLSI M27-A3 protocol based method; assay type: functional; conditions: ATCC MYA-1003, 48 h; how it was run: as §1

SMILES | MIC50 [µM]
CCCCCCC(O)(Cn1cncn1)c1ccc(F)cc1F (configuration not stated) | 6.3 (≈ 1.95 µg/mL)

system: Nakaseomyces glabratus; experiment: Antifungal activity against Candida glabrata ATCC 2001 incubated for 48 hrs by modified CLSI M27-A3 protocol based method; assay type: functional; conditions: ATCC 2001, 48 h

SMILES | MIC50 [µM]
CCCCCCC(O)(Cn1cncn1)c1ccc(F)cc1F (configuration not stated) | 12.6 (≈ 3.9 µg/mL)

system: Pichia kudriavzevii; experiment: Antifungal activity against Candida krusei ATCC 6258 incubated for 48 hrs by modified CLSI M27-A3 protocol based method; assay type: functional; conditions: ATCC 6258, 48 h, read-out: MIC100
How it was run: (§2)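 For C. albicans ATCC 10231, C. krusei ATCC 6258 and C. parapsilosis ATCC 22019, MIC-0 was read, meaning complete growth inhibition. For azole controls, MIC-2 (50% growth inhibition) was reported instead. Caspofungin and voriconazole were tested here; other controls came from earlier work.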

SMILES | MIC [µM]
CCCCCCC(O)(Cn1cncn1)c1ccc(F)cc1F (configuration not stated) | 0.39 (≈ 0.121 µg/mL)

system: Candida parapsilosis; experiment: Antifungal activity against Candida parapsilosis ATCC 22019 incubated for 48 hrs by modified CLSI M27-A3 protocol based method; assay type: functional; conditions: Lodderomyces parapsilosis, ATCC 22019, 48 h; read-out: MIC100; how it was run: as §2

SMILES | MIC [µM]
CCCCCCC(O)(Cn1cncn1)c1ccc(F)cc1F (configuration not stated) | < 0.1

system: Aspergillus nidulans; experiment: Antifungal activity against Aspergillus nidulans ATCC 38163 incubated for 48 hrs by CLSI M38-A2 protocol based method; assay type: functional; conditions: ATCC 38163, 48 h, read-out: MIC100

SMILES | MIC [µM]
CCCCCCC(O)(Cn1cncn1)c1ccc(F)cc1F (configuration not stated) | 1.6 (≈ 0.495 µg/mL)

system: not listed separately; experiment: Toxicity in human A549 cells assessed as reduction in cell viability incubated for 24 hrs by resazurin dye based assay; conditions: not given
How it was run: (§3)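 Toxicity tested in the nucleated lines A549 and BEAS-2B to give EC50 values. Selectivity index is EC50 against the mammalian line divided by the MIC against a given fungal strain.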

SMILES | EC50 at 24 h [µg/mL]
CCCCCCC(O)(Cn1cncn1)c1ccc(F)cc1F (configuration not stated) | 35 (≈ 113 µM)

system: not listed separately; experiment: Toxicity in human BEAS2B cells assessed as reduction in cell viability incubated for 24 hrs by resazurin dye based assay; conditions: BEAS-2B cells; how it was run: as §3

SMILES | EC50 at 24 h [µg/mL]
CCCCCCC(O)(Cn1cncn1)c1ccc(F)cc1F (configuration not stated) | > 31.3

system: not listed separately; experiment: Hemolytic activity in mouse erythrocytes assessed as hemolysis level at 1.95 ug/ml incubated for 1 hr at 37 degC; assay type: ADME, cell-based, Erythrocyte; conditions: read-out: Activity
How it was run: (§4)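 Mouse erythrocytes incubated 1 h at 37 °C with test agents over 1.95 to 125 µg/mL. Percent lysis is read for each concentration.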

SMILES | hemolysis at 1 h, 1.95 ug/ml [%]
CCCCCCC(O)(Cn1cncn1)c1ccc(F)cc1F (configuration not stated) | 0

system: not listed separately; experiment: Hemolytic activity in mouse erythrocytes assessed as hemolysis level at 3.9 ug/ml incubated for 1 hr at 37 degC; assay type: ADME, cell-based, Erythrocyte; conditions: read-out: Activity; how it was run: as §4

SMILES | hemolysis at 1 h, 3.9 ug/ml [%]
CCCCCCC(O)(Cn1cncn1)c1ccc(F)cc1F (configuration not stated) | 0

system: not listed separately; experiment: Hemolytic activity in mouse erythrocytes assessed as hemolysis level at 7.8 ug/ml incubated for 1 hr at 37 degC; assay type: ADME, cell-based, Erythrocyte; conditions: read-out: Activity; how it was run: as §4

SMILES | hemolysis at 1 h, 7.8 ug/ml [%]
CCCCCCC(O)(Cn1cncn1)c1ccc(F)cc1F (configuration not stated) | 0

system: not listed separately; experiment: Hemolytic activity in mouse erythrocytes assessed as hemolysis level at 31.3 ug/ml incubated for 1 hr at 37 degC; assay type: ADME, cell-based, Erythrocyte; conditions: read-out: Activity; how it was run: as §4

SMILES | hemolysis at 1 h, 31.3 ug/ml [%]
CCCCCCC(O)(Cn1cncn1)c1ccc(F)cc1F (configuration not stated) | 10.4

system: not listed separately; experiment: Selectivity index, ratio of EC50 for toxicity in human BEAS2B cells to MIC50 for antifungal activity against Candida albicans ATCC 64124; assay type: cell-based; conditions: BEAS-2B cells, read-out: Selectivity Index
How it was run: (§5)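 Selectivity index is the EC50 against the mammalian line (A549 or BEAS-2B) divided by the MIC against the given fungal strain.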

SMILES | selectivity ratio
CCCCCCC(O)(Cn1cncn1)c1ccc(F)cc1F (configuration not stated) | 4

system: not listed separately; experiment: Selectivity index, ratio of EC50 for toxicity in human BEAS2B cells to MIC100 for antifungal activity against Candida albicans ATCC 10231; assay type: cell-based; conditions: BEAS-2B cells, read-out: Selectivity Index; how it was run: as §5

SMILES | selectivity ratio
CCCCCCC(O)(Cn1cncn1)c1ccc(F)cc1F (configuration not stated) | 16

system: not listed separately; experiment: Selectivity index, ratio of EC50 for toxicity in human A549 cells to MIC50 for antifungal activity against Candida albicans ATCC 64124; assay type: cell-based; conditions: read-out: Selectivity Index; how it was run: as §5

SMILES | selectivity ratio
CCCCCCC(O)(Cn1cncn1)c1ccc(F)cc1F (configuration not stated) | 4

system: not listed separately; experiment: Selectivity index, ratio of EC50 for toxicity in human A549 cells to MIC50 for antifungal activity against ITC and FLC-susceptible Candida albicans ATCC MYA-2876; assay type: cell-based; conditions: read-out: Selectivity Index; how it was run: as §5

SMILES | selectivity ratio
CCCCCCC(O)(Cn1cncn1)c1ccc(F)cc1F (configuration not stated) | 18

system: not listed separately; experiment: Selectivity index, ratio of EC50 for toxicity in human BEAS2B cells to MIC50 for antifungal activity against ITC and FLC-susceptible Candida albicans ATCC MYA-2876; assay type: cell-based; conditions: BEAS-2B cells, read-out: Selectivity Index
How it was run: (§6)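 Ratio of the compound's EC50 against BEAS-2B cells to its MIC against the named C. albicans strain. […] For C. albicans strains other than ATCC 10231, trailing growth meant MIC-2 was taken, meaning 50% growth inhibition.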

SMILES | selectivity ratio
CCCCCCC(O)(Cn1cncn1)c1ccc(F)cc1F (configuration not stated) | 16

system: not listed separately; experiment: Selectivity index, ratio of EC50 for toxicity in human A549 cells to MIC50 for antifungal activity against ITC and FLC-resistant Candida albicans ATCC MYA-90819; assay type: cell-based; conditions: read-out: Selectivity Index; how it was run: as §5

SMILES | selectivity ratio
CCCCCCC(O)(Cn1cncn1)c1ccc(F)cc1F (configuration not stated) | 18

system: not listed separately; experiment: Selectivity index, ratio of EC50 for toxicity in human BEAS2B cells to MIC50 for antifungal activity against ITC and FLC-susceptible Candida albicans ATCC MYA-2310; assay type: cell-based; conditions: BEAS-2B cells, read-out: Selectivity Index; how it was run: as §6

SMILES | selectivity ratio
CCCCCCC(O)(Cn1cncn1)c1ccc(F)cc1F (configuration not stated) | 8

system: not listed separately; experiment: Selectivity index, ratio of EC50 for toxicity in human A549 cells to MIC50 for antifungal activity against ITC and FLC-resistant Candida albicans ATCC 1237; assay type: cell-based; conditions: read-out: Selectivity Index; how it was run: as §5

SMILES | selectivity ratio
CCCCCCC(O)(Cn1cncn1)c1ccc(F)cc1F (configuration not stated) | 18

system: not listed separately; experiment: Selectivity index, ratio of EC50 for toxicity in human BEAS2B cells to MIC50 for antifungal activity against ITC and FLC-resistant Candida albicans ATCC 1237; assay type: cell-based; conditions: BEAS-2B cells, read-out: Selectivity Index; how it was run: as §5

SMILES | selectivity ratio
CCCCCCC(O)(Cn1cncn1)c1ccc(F)cc1F (configuration not stated) | 16

system: not listed separately; experiment: Selectivity index, ratio of EC50 for toxicity in human A549 cells to MIC50 for antifungal activity against ITC and FLC-resistant Candida albicans ATCC MYA-1003; assay type: cell-based; conditions: read-out: Selectivity Index; how it was run: as §5

SMILES | selectivity ratio
CCCCCCC(O)(Cn1cncn1)c1ccc(F)cc1F (configuration not stated) | 18

system: not listed separately; experiment: Selectivity index, ratio of EC50 for toxicity in human BEAS2B cells to MIC50 for antifungal activity against ITC and FLC-resistant Candida albicans ATCC MYA-1003; assay type: cell-based; conditions: BEAS-2B cells, read-out: Selectivity Index; how it was run: as §5

SMILES | selectivity ratio
CCCCCCC(O)(Cn1cncn1)c1ccc(F)cc1F (configuration not stated) | 16

system: not listed separately; experiment: Selectivity index, ratio of EC50 for toxicity in human BEAS2B cells to MIC50 for antifungal activity against Candida glabrata ATCC 2001; assay type: cell-based; conditions: BEAS-2B cells, read-out: Selectivity Index; how it was run: as §5

SMILES | selectivity ratio
CCCCCCC(O)(Cn1cncn1)c1ccc(F)cc1F (configuration not stated) | 8

system: not listed separately; experiment: Selectivity index, ratio of […] for toxicity in human BEAS2B cells to MIC50 for antifungal activity against Aspergillus flavus ATCC MYA-3631; assay type: cell-based; conditions: BEAS-2B cells, read-out: Selectivity Index

SMILES | selectivity ratio
CCCCCCC(O)(Cn1cncn1)c1ccc(F)cc1F (configuration not stated) | 2

system: not listed separately; experiment: Selectivity index, ratio of […] for toxicity in human A549 cells to MIC50 for antifungal activity against Aspergillus nidulans ATCC 38163; assay type: cell-based; conditions: read-out: Selectivity Index

SMILES | selectivity ratio
CCCCCCC(O)(Cn1cncn1)c1ccc(F)cc1F (configuration not stated) | 73

system: not listed separately; experiment: in vitro; conditions: mouse, mouse erythrocytes

SMILES | hemolysis at 1 h, 62.5 ug/ml [%]
CCCCCCC(O)(Cn1cncn1)c1ccc(F)cc1F (configuration not stated) | 26.3

system: not listed separately; experiment: Selectivity index, ratio of EC50 for toxicity in human A549 cells to MIC50 for antifungal activity against Candida krusei ATCC 6258; conditions: not given

SMILES | selectivity ratio
CCCCCCC(O)(Cn1cncn1)c1ccc(F)cc1F (configuration not stated) | 292

system: not listed separately; experiment: Selectivity index, ratio of EC50 for toxicity in human BEAS2B cells to MIC50 for antifungal activity against Candida krusei ATCC 6258; conditions: BEAS-2B cells

SMILES | selectivity ratio
CCCCCCC(O)(Cn1cncn1)c1ccc(F)cc1F (configuration not stated) | 261

system: not listed separately; experiment: Selectivity index, ratio of EC50 for toxicity in human A549 cells to MIC for antifungal activity against Candida parapsilosis ATCC 22019; conditions: not given

SMILES | selectivity ratio
CCCCCCC(O)(Cn1cncn1)c1ccc(F)cc1F (configuration not stated) | 1170

Reference: ChEMBL document CHEMBL4265871, “Novel alkylated azoles as potent antifungals” (Eur J Med Chem, 2017)
